The target of the first series is Serotonin 3 (5-HT3) receptor. As to the kind of experiment: Binding affinity for 5-HT3 receptor of NG108-15 cells using [3H]GR-65630. The format is cell-based.
Conditions: not given
An outline of the steps: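 Competition binding against 1 nM [3H]GR65630 (84.2 Ci/mmol; KD 0.7 nM); nonspecific binding defined with […]. Incubation 30 min at room temperature, then filtration on presoaked glass fiber filters, ice-cold buffer wash, scintillation counting. Log concentration vs percent inhibition fitted by nonlinear least squares assuming 100% maximal inhibition; Ki from IC50 via Cheng-Prusoff.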
For orientation: Ki means the dissociation constant of the complex between target and ligand, obtained from inhibition or displacement. Read a low Ki as higher affinity. With `CC1N=C(N)N=C(N)N1c1cccc(Cl)c1` (stereo not given), the Ki was greater than 10 µM. Still for that read-out and setting: to `NC1=Nc2cc(Cl)ccc2CN1` belongs 0.034 µM. Same read-out and setting: under `Nc1nccc(Nc2cccc(Cl)c2)n1` stands 1.46 µM. On the same count and under the same terms, under `Nc1ncnc(Nc2cccc(Cl)c2)n1` stands greater than 10 µM. Consider `Nc1nc(Nc2cccc(Cl)c2)n[nH]1`, for which the Ki is greater than 10 µM. For the molecule `Nc1nc2ccc(Cl)cc2[nH]1`, the Ki came out at 0.725 µM. On the same count and under the same terms, under `Nc1ncnc(Nc2ccc3ccccc3c2)n1` stands greater than 10 µM; under `CC1(C)N=C(N)N=C(N)N1c1cccc(Cl)c1`, greater than 10 µM; under `Nc1ncnc(Nc2ccccc2)n1` [AMANOZINE], greater than 10 µM.

Test system in a further series: not listed separately
As to the kind of experiment: Partition coefficient in an aqueous 1-octanol buffer system by the shake-flask method. Format: physicochemical. The settings on record: 1-octanol/aqueous buffer. An outline of the steps: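 LogP_app by shake-flask in aqueous buffer/1-octanol at pH 7.4 (ionic strength 0.10 M NaCl), 23±1.0 °C. Aqueous-phase compound concentration measured spectrophotometrically; values are means of duplicate determinations run in triplicate.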
The logD is lipophilicity at a set pH, counting ionised and neutral species. Low readings indicate a more hydrophilic compound, high ones a more lipophilic compound. Molecule `N=C(N)Nc1cc(Cl)c(Cl)c(Cl)c1` gave a logD of 1.16. On the same count and under the same terms, to `N=C(N)NC(=N)Nc1cccc(Cl)c1` belongs -0.38. The molecule `NC(N)=Nc1cccc(Cl)c1` yielded a logD of -0.64. In turn, `N=C(N)NC(=N)Nc1cc(Cl)c(Cl)c(Cl)c1` yielded a logD of 1.47.

The molecule `N=C(N)NC(=N)Nc1ccccc1` [PHENYL BIGUANIDE] gave a logD of -1.17. With `N=C(N)Nc1ccccc1` [PHENYLGUANIDINE], the logD is -1.32.
